Data: ChEMBL document CHEMBL3108689, “Stilbenes as κ-selective, non-nitrogenous opioid receptor antagonists” (J Nat Prod, 2014)

Columns and labels:
[1] = target: Kappa-type opioid receptor (Homo sapiens) (UniProt P41145); experiment: Competitive antagonist activity against human kappa opioid receptor overexpressed in CHO cells assessed as inhibition of U69,593-stimulated [35S]GTP-gamma-S binding by liquid scintillation counting; format: functional, cell-based
How it was run: (§1)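 CHO cells overexpressing human μ, δ or κ opioid receptor; membrane homogenates (20–40 μg protein) incubated 1 h at room temperature with 0.1 nM [35S]GTP-γ-S and 1 μM GDP in 50 mM HEPES pH 7.4, in duplicate. Agonist concentration–response curves run with or without one test-compound concentration (screen at 10 μM). Filtration, scintillation counting, normalized to basal; EC50 by four-parameter logistic; Ke = [L]/(DR − 1).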

[2] = target: Mu-type opioid receptor (Homo sapiens) (UniProt P35372); experiment: Competitive antagonist activity against human Mu opioid receptor overexpressed in CHO cells assessed as inhibition of DAMGO-stimulated [35S]GTP-gamma-S binding by liquid scintillation counting; format: functional, cell-based; how it was run: as §1
[3] = species on record: Homo sapiens; experiment: Selectivity ratio of Ke(app) for human Mu opioid receptor to ratio of Ke(app) for human kappa opioid receptor
[4] = species on record: Homo sapiens; experiment: Selectivity ratio of Ke(app) for human delta opioid receptor to ratio of Ke(app) for human kappa opioid receptor
[5] = target: Delta-type opioid receptor (Homo sapiens) (UniProt P41143); experiment: Competitive antagonist activity against human delta opioid receptor overexpressed in CHO cells assessed as inhibition of DPDPE-stimulated [35S]GTP-gamma-S binding by liquid scintillation counting; format: functional, cell-based; how it was run: as §1

Compound | Ke [1] [µM] | Ke [2] [µM] | Ratio [3] | Ratio [4] | Ke [5] [µM]
COc1cc(/C=C/c2ccc(OC)c(OC)c2CC=C(C)C)c(C/C=C(\C)CCC=C(C)C)c(OC)c1 | > 10 | > 10 |  |  | > 10
COc1cc(/C=C/c2cc(O)c(O)c(CC=C(C)C)c2)c(C/C=C(\C)CCC=C(C)C)c(OC)c1 | 0.15 | > 10 | > 67 | > 67 | > 10
COc1cc(/C=C/c2ccc(OC)c(OC)c2)c(C/C=C(\C)CCC=C(C)C)c(OC)c1 | > 10 | > 10 |  |  | > 10
CC(C)=CCc1c(O)cc(/C=C/c2ccc(O)cc2)cc1O | > 10 | > 10 |  |  | > 10
COc1cc(/C=C/c2ccc(OC)c(O)c2CC=C(C)C)c(C/C=C(\C)CCC=C(C)C)c(OC)c1 | > 10 | > 10 |  |  | > 10
CC(C)=CCC/C(C)=C/CC/C(C)=C/Cc1c(O)cc(/C=C/c2ccc(O)cc2)cc1O | 9 | 3 | 0.33 | 0.67 | 6

Next, values leading:

Ke [1] [µM] | Ke [2] [µM] | Ratio [3] | Ratio [4] | Ke [5] [µM] | Compound
0.2 | 0.57 | 2.9 | 14.5 | 2.9 | CC(C)=CCC/C(C)=C/Cc1c(O)cc(O)cc1/C=C/c1ccc(O)c(O)c1CC=C(C)C
> 10 | > 10 |  |  | > 10 | CC(C)=CCc1c(O)cc(/C=C/c2ccc(O)c(O)c2)cc1O
> 10 | > 10 |  |  | > 10 | CC(C)=CCC/C(C)=C/Cc1c(O)cc(/C=C/c2ccc(O)c(O)c2)cc1O
> 10 | > 10 |  |  | > 10 | CC(C)=CCC/C(C)=C/Cc1c(O)cc(O)cc1/C=C/c1ccc(O)c(O)c1
> 10 | > 10 |  |  | > 10 | COc1cc(/C=C/c2ccc(O)c(O)c2)c(C/C=C(\C)CCC=C(C)C)c(OC)c1
